Measurements collected from several papers.
Each line is one published result; the experiments were not run side by side.
DRD3: D(3) dopamine receptor (DRD3, Homo sapiens, UniProt P35462)

| Structure (SMILES) | target | assay | setting | measurement | value |
| --- | --- | --- | --- | --- | --- |
| CC[C@H](C)[C@H](NC(=O)[C@H](CC(C)C)NC(=O)[C@H](Cc1c[nH]c2ccccc12)NC(=O)[C@H](CCCCN)NC(=O)[C@H](CC(C)C)NC(=O)[C@H](Cc1ccccc1)NC(=O)[C@H](CCC(=O)O)NC(=O)[C@H](CCC(N)=O)NC(=O)[C@@H](NC(=O)[C@H](C)NC(=O)[C@H](CC(C)C)NC(=O)[C@H](CC(=O)O)NC(=O)[C@H](CC(=O)O)NC(=O)[C@H](CC(C)C)NC(=O)[C@H](CC(C)C)NC(=O)[C@H](CCCCN)NC(=O)[C@H](CC(N)=O)NC(=O)[C@H](Cc1ccc(O)cc1)NC(=O)[C@H](CC(=O)O)NC(=O)[C@H](CO)NC(=O)[C@@H](NC(=O)[C@H](Cc1ccccc1)NC(=O)[C@@H](NC(=O)CNC(=O)[C@H](CC(=O)O)NC(=O)[C@H](C)NC(=O)[C@@H](N)Cc1c[nH]cn1)[C@@H](C)O)[C@@H](C)O)[C@@H](C)O)C(=O)N[C@@H](CC(N)=O)C(=O)N[C@@H](CCC(N)=O)C(=O)N[C@@H](CCCCN)C(=O)N[C@H](C(=O)N[C@H](C(=O)N[C@@H](CCC(N)=O)C(=O)O)[C@@H](C)O)C(C)C | Glucagon-like peptide 1 receptor (GLP1R, Homo sapiens, UniProt P43220) | reporter gene, agonist, luciferase | – | EC50 | 1.5 nM |
| C[C@H](N)Cn1ncc2ccc3c(c21)CCCO3 | 5-hydroxytryptamine receptor 2C (Rattus norvegicus, UniProt P08909) | calcium signal, agonist | – | EC50 | 15.7 nM |
| CC(C)[C@@H]1NC(=O)[C@H](CO)NC(=O)[C@H](CO)NC(=O)[C@H](CO)N(C)C(=O)[C@H](CC(=O)O)NC(=O)[C@H](CO)NC(=O)[C@H](Cc2ccccc2)NC(=O)CSC[C@@H](C(=O)NCC(N)=O)NC(=O)[C@H](CC(N)=O)NC(=O)[C@H](CCCNC(=N)N)NC(=O)[C@H](Cc2ccc(-c3ccccc3)cc2)NC(=O)[C@H](Cc2ccc(-c3ccccc3)cc2)NC(=O)[C@H](CC(N)=O)NC(=O)[C@@H]2CCCN2C1=O | Protein Mdm4 (MDM4, Homo sapiens, UniProt O15151) | ligand displacement, TR-FRET | – | IC50 | 835 nM |
| Nc1c(S(=O)(=O)O)cc(Nc2ccc(Nc3nc(Cl)nc(Nc4cccc(S(=O)(=O)O)c4)n3)c(S(=O)(=O)O)c2)c2c1C(=O)c1ccccc1C2=O | Pantothenate kinase 3 (PANK3, Homo sapiens, UniProt Q9H999) | enzyme activity, inhibitor, ATP luminescence | – | IC50 | 1300 nM |
| CSc1nc(N[C@H](C(C)C)C2CC2)c2ncn([C@H]3[C@H](O)[C@H](O)[C@]4(CO)C[C@H]34)c2n1 | DRD3 | ligand displacement, radioligand | – | Ki | 2230 nM |
| CC(CCc1ccccc1)NC(C)C(O)c1ccc(O)cc1 (centres unmarked) | DRD3 | ligand displacement, radioligand | – | IC50 | 1290 nM |
| CCCc1cc2cc(-n3nc(C)c4c3CC(C)(C)CC4=O)cc(N[C@H]3CC[C@H](O)CC3)c2c(=O)[nH]1 | Heat shock protein 75 kDa, mitochondrial (TRAP1, Homo sapiens, UniProt Q12931) | ligand displacement, FP | – | IC50 | > 50000 nM |
| C/C(N)=N\C(=N/S(=O)(=O)c1ccc(C(F)(F)F)cc1)N1C[C@H](c2ccccc2)C(c2ccc(Cl)cc2)=N1 | Cannabinoid receptor 1 (Cnr1, Mus musculus, UniProt P47746) | ligand displacement, radioligand | cell membranes | Ki | 2.3 nM |
